These results are taken from ChEMBL document CHEMBL1147646, “Novel benzofuran derivatives for PET imaging of beta-amyloid plaques in Alzheimer's disease brains” (J Med Chem, 2006).

Calls of active or inactive are those of the source. The calls are words filed in the database; no cut-off is given here.

What is called logD is the decadic logarithm of the distribution of all forms, ionised or not, between an organic phase and buffer at a given pH. What is called Ki is the equilibrium dissociation constant of an inhibitor or competing ligand from its target. Low values mean tighter binding, high ones weaker binding.

Data set [1] can be described thus: Partition coefficient, log P at pH 7.4. It counts as physicochemical. The settings on record: octanol/water.
The species entered for data set [2] is Mus musculus. Kind of data set: %Compound removed from ddY mouse brain after 30 mins. Format: ADME, organism-based. Conditions: in vivo, 0.5 h.
The subject of data set [3] is Mus musculus. Kind of data set: Ratio for drug uptake in iv dosed ddY mouse brain after 2 mins to after 30 mins. Format: ADME, organism-based. Conditions: in vivo.
Data set [4] concerns the target T1, Amyloid-beta precursor protein (Homo sapiens, UniProt P05067). The data set is described as follows: Displacement of [125I]IMPY from beta amyloid in human corpse AD brain. For orientation: Displacement assays read how much labelled ligand stays bound in the presence of the test substance.
The target in data set [5] is T1, Amyloid-beta precursor protein. The data set is described as follows: Ability for neuropathological staining of cerebrovascular amyloid plaque in human corpse AD brain. It counts as functional. The method, boiled down: (§1)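 Postmortem temporal cortex from two AD cases, 5 µm paraffin serial sections deparaffinized in xylene/ethanol, washed in water then PBS, immersed in compound solution at various concentrations (50% ethanol in PBS above 0.5 mM), PBS wash 15 min, mounted; viewed by fluorescence microscopy (G-filter); serial sections immunostained for Aβ and tau with DAB.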

For data set [6], the target named is Microtubule-associated protein tau (Homo sapiens) (UniProt P10636). Kind of data set: Ability for neuropathological staining of neurofibrillary tangles in human corpse AD brain temporal cortex.
In data set [7] the target is T1, Amyloid-beta precursor protein. Kind of data set: Ability for neuropathological staining of amyloid plaque in human corpse AD brain temporal cortex. It counts as functional, tissue-based. The method in brief: as §1
The target is the same in data set [8]. The data set is described as follows: Labelling of accumulated amyloid plaque in Tg2576 transgenic mouse brain hippocampus expressing human APP after 30 mins. It counts as functional, tissue-based. Conditions: tested as the 11C-labelled form.
Data set [9] shares this target. Kind of data set: Labelling of accumulated amyloid plaque in Tg2576 transgenic mouse brain cerebral cortex expressing human APP after 30 mins. It counts as functional, tissue-based. The settings on record: tested as the 11C-labelled form.

T1 sequence (P05067 whole entry): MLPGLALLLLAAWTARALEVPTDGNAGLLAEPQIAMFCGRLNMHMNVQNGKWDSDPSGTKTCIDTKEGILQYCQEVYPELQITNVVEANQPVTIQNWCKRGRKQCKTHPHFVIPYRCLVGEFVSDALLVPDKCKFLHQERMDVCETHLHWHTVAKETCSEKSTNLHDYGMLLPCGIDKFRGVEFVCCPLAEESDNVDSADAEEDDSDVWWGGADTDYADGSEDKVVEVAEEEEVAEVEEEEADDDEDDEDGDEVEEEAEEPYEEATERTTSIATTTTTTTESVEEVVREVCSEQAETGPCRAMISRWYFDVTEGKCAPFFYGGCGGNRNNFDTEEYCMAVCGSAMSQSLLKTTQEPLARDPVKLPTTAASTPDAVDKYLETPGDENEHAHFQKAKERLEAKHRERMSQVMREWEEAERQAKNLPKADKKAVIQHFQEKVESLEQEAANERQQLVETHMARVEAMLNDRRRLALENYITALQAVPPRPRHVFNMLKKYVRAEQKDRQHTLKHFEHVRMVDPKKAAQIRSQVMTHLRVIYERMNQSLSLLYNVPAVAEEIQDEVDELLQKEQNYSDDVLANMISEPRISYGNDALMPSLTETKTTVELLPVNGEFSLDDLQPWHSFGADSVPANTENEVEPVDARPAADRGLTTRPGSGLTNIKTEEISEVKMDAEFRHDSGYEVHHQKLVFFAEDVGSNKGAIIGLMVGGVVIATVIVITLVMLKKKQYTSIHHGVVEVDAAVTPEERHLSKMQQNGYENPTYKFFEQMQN
Microtubule-associated protein tau (Homo sapiens), sequence (P10636 whole entry, looked up): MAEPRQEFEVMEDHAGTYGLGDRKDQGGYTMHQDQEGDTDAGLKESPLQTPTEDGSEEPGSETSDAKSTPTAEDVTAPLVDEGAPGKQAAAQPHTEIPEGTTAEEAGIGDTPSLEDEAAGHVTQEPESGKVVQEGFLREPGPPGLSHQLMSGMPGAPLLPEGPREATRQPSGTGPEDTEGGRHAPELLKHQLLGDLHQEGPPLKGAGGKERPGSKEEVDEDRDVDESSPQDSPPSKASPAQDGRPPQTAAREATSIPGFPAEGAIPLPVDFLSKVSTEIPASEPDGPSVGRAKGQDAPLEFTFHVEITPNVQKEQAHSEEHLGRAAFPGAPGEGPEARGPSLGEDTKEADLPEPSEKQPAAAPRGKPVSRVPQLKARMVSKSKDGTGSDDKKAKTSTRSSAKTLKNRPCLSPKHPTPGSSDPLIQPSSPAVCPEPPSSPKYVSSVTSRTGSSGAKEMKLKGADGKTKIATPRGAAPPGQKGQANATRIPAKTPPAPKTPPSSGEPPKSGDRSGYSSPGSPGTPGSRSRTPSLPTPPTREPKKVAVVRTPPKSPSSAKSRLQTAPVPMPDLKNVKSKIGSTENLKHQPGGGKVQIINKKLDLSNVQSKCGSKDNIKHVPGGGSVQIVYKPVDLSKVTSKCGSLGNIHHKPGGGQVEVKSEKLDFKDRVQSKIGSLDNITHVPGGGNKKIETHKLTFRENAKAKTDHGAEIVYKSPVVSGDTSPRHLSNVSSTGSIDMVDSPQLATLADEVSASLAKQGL

`[11CH3]Nc1ccc(-c2cc3cc(O)ccc3o2)cc1`: the logD in data set [1] amounted to 2.36. The washout in the data set filed under Mus musculus [2] came to 90%. Besides, the Ratio with Mus musculus [3] was 0.07.

`COc1ccc2oc(-c3ccc(N)cc3)cc2c1` returned a Ki in [4] of 2.3 nM.

In the case of `CNc1ccc(-c2cc3cc(O)ccc3o2)cc1`, the result in [5], in [6], in [7], in [8] and in data set [9] was Active. The compound further registered a Ki in [4] of 0.7 nM.

In the case of `COc1ccc2oc(-c3ccc(N(C)C)cc3)cc2c1`, the Ki in [4] is 12 nM.

As to `CNc1ccc(-c2cc3cc(OC)ccc3o2)cc1`, in data set [4], the affinity, expressed as Ki, was 1.3 nM.

Compound `Nc1ccc(-c2cc3cc(O)ccc3o2)cc1` yielded a Ki in [4] of 11.5 nM.

In data set [4], `CN(C)c1ccc(-c2cc3cc(O)ccc3o2)cc1` returned a Ki of 2.8 nM.
